≈ marks a conversion by molar mass, not a printed value. Calls of active or inactive are those of the source. No cut-off for these calls is given here.
What was measured:
[1] = molecular target: T1, Sterol O-acyltransferase 1 (Rattus norvegicus, UniProt O70536); test: Inhibition of ACAT in rat macrophages assessed as incorporation of extracellular [3H]-oleic acid-BSA complex into the intracellular cholesteryl ester after 24 hrs; assay type: cell-based
T1 sequence (O70536 whole entry): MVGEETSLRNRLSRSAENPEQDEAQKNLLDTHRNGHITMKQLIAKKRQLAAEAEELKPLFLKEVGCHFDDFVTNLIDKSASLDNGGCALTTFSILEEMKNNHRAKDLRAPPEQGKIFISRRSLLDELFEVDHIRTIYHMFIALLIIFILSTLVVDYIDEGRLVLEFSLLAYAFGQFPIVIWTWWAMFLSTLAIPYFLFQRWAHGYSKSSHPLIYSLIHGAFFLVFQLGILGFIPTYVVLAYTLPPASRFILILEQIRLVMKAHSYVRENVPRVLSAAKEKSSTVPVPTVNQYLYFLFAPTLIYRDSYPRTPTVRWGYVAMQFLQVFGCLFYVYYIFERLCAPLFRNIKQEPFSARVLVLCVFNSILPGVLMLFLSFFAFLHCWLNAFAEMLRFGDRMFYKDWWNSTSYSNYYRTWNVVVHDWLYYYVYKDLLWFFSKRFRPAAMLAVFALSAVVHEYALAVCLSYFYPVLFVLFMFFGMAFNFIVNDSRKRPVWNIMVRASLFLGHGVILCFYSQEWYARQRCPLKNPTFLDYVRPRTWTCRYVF
Outline: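 Cells seeded at 2 × 10⁶ cells/mL/well, incubated 24 h at 37 °C (humidified, 5% CO₂) in medium containing liposomes, ³H-oleic acid–BSA complex and a range of compound concentrations. Protein measured by Lowry method.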

HepG2 [2] = test: Up-regulation of LDL receptor expression in human HepG2 cells at 100 nM by immunoblot analysis; assay type: functional, cell-based
Outline: (§1)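 HepG2 cells exposed to compound, lysed in 125 mM Tris–HCl pH 8.0, 2 mM CaCl₂, 1% Triton X-100 with protease inhibitor cocktail, then centrifuged. LDL receptor detected by immunoblot with mouse monoclonal anti-LDL-R antibody (clone IgG-C7).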

[3] = Solubility at pH 7.4; assay type: physicochemical; settings: buffer
HepG2 [4] = test: Up-regulation of LDL receptor expression in human HepG2 cells at 10 uM by immunoblot analysis; assay type: functional, cell-based; outline: as §1

Row | Structure (SMILES) | IC50 [1] [µM] | Activity (HepG2 [2]) | solubility [3] [µg/mL] | Activity (HepG2 [4])
1 | COc1ccccc1N1CCC(CNC(=O)Nc2c(C(C)C)cc(N)cc2C(C)C)(c2cccc(OCCCO)c2)CC1 | 0.062 | Active |  | 
2 | COc1cccc(C2(CNC(=O)Nc3c(C(C)C)cc(N)cc3C(C)C)CCN(c3ccccc3OC)CC2)c1 | 0.037 | Active |  | 
3 | COc1ccccc1N1CCC(CNC(=O)Nc2c(C(C)C)cc(N)cc2C(C)C)(c2ccccc2)CC1 | 0.082 | inactive |  | 
4 | COc1cccc(C2(CNC(=O)Nc3c(C(C)C)cc(N)cc3C(C)C)CCN(c3ccccc3OC(F)(F)F)CC2)c1 | 0.068 | Active |  | 
5 | COc1cccc(C2(CNC(=O)Nc3c(C(C)C)cc(N)cc3C(C)C)CCN(c3ccccc3OCCCN(C)C)CC2)c1.Cl | 0.239 |  | > 250 | 
6 | COc1cccc(C2(CNC(=O)Nc3c(C(C)C)cc(N)cc3C(C)C)CCN(c3ccccc3OCCCN)CC2)c1.Cl | 0.195 | Active | 32 | 
7 | COc1cccc(C2(CNC(=O)Nc3c(C(C)C)cc(N)cc3C(C)C)CCN(c3ncccc3OC)CC2)c1 | 0.006 |  |  | 
8 | COc1cccc(C2(CNC(=O)Nc3c(C(C)C)cc(N)cc3C(C)C)CCN(c3ccncc3)CC2)c1 | > 1 |  |  | 
9 | COc1cccc(C2(CNC(=O)Nc3c(C(C)C)cc(N)cc3C(C)C)CCN(c3ccccc3OC(C)C)CC2)c1 | 0.037 | Active |  | 
10 | CCCCn1c(=O)c(NC(=O)Nc2c(C(C)C)cc(N)cc2C(C)C)c(-c2cccc(OCCCO)c2)c2cccnc21 | 0.031 | Active | 10 (≈ 17.1 µM) | 
11 | COc1ccccc1N1CCC(CNC(=O)Nc2c(C(C)C)cc(N)cc2C(C)C)(c2cccc(O)c2)CC1 | 0.797 | inactive |  | 
12 | COc1cccc(C2(CNC(=O)Nc3c(C(C)C)cc(N)cc3C(C)C)CCN(c3ccccc3OCCCO)CC2)c1.Cl.Cl | 0.018 | Active | 22 | 
13 | COc1cccc(C2(CNC(=O)Nc3c(C(C)C)cccc3C(C)C)CCN(c3ccccc3)CC2)c1 |  |  |  | inactive
14 | COc1cccc(C2(CNC(=O)Nc3c(C(C)C)cc(N)cc3C(C)C)CCN(c3ccccc3)CC2)c1 | 0.04 |  |  | inactive
15 | CCCCOc1ccccc1N1CCC(CNC(=O)Nc2c(C(C)C)cc(N)cc2C(C)C)(c2cccc(OC)c2)CC1 | 0.032 | Active | 0.3 (≈ 0.511 µM) | 
16 | COc1cccc(C2(CNC(=O)Nc3c(C(C)C)cc(N)cc3C(C)C)CCN(c3ccccc3OCC(F)(F)F)CC2)c1 | 0.048 | Active |  | 
17 | COc1cccc(C2(CNC(=O)Nc3c(C(C)C)cc(N)cc3C(C)C)CCN(c3ccccn3)CC2)c1 | 0.032 |  |  | 
18 | COc1cccc(C2(CNC(=O)Nc3c(C(C)C)cc(N)cc3C(C)C)CCN(c3ncccc3OCCCO)CC2)c1 | 0.004 |  |  | 
19 | COc1cccc(C2(CNC(=O)Nc3c(C(C)C)cc(N)cc3C(C)C)CCN(c3ccccc3O)CC2)c1 |  | inactive |  | 
20 | COc1cccc(N2CCC(CNC(=O)Nc3c(C(C)C)cc(N)cc3C(C)C)(c3cccc(OC)c3)CC2)c1 | 0.048 | inactive |  | 
21 | COc1ccc(N2CCC(CNC(=O)Nc3c(C(C)C)cc(N)cc3C(C)C)(c3cccc(OC)c3)CC2)cc1 | 0.142 | inactive |  | 
22 | COc1cccc(C2(CNC(=O)Nc3c(C(C)C)cc(N)cc3C(C)C)CCN(c3ccccc3OCCO)CC2)c1 | 0.096 | Active |  | 
23 | CC(C)c1cc(C(C)C)c(CC(=O)NS(=O)(=O)Oc2c(C(C)C)cccc2C(C)C)c(C(C)C)c1 [AVASIMIBE] | 0.479 | inactive |  | 
24 | COc1cccc(C2(CNC(=O)Nc3c(C(C)C)cc(N)cc3C(C)C)CCN(c3cccnc3)CC2)c1 | 0.466 |  |  | 
